Measurements reported in ChEMBL document CHEMBL1149770, “Synthesis and antimicrobial studies of novel dichlorofluorophenyl containing aminotriazolothiadiazines” (2008).
Converted amounts (≈) assume the structure as drawn.

What was measured:
Klebsiella pneumoniae [1] = assay: Antibacterial activity against Klebsiella pneumoniae after 24 hrs by broth dilution technique; format: functional
Summary of the method: (§1)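 MIC by broth dilution in nutrient broth with logarithmic serial twofold dilutions of compound. Inoculum approx. 5×10^5 c.f.u actively dividing bacteria. Incubated 24 h at 37 °C, growth monitored visually and spectrophotometrically. MIC taken as the lowest concentration (highest dilution) arresting growth. Ciprofloxacin reference.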

Aspergillus flavus [2] = assay: Antifungal activity against Aspergillus flavus after 48 hrs […]; format: functional
[3] = tested on: Trichophyton mentagrophytes; assay: Antifungal activity against Trichophyton mentagrophytes after 48 hrs […]; format: functional
Streptococcus pyogenes [4] = assay: Antibacterial activity against Streptococcus pyogenes after 24 hrs by broth dilution technique; format: functional; summary of the method: as §1
Staphylococcus aureus [5] = assay: Antibacterial activity against Staphylococcus aureus ATCC 25923 assessed as inhibition zone diameter after 24 hrs […]; format: functional
Summary of the method: (§2)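 Disc diffusion on nutrient agar. Inoculum 1-2 × 10^7 c.f.u/ml (0.5 McFarland) spread over the plate surface. Sterile 6.25 mm filter-paper discs soaked in a known concentration of compound. Solvent and growth controls included. Plates incubated inverted 24 h at 37 °C, then inhibition zone diameter measured in mm. Ciprofloxacin reference.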

Pseudomonas aeruginosa [6] = assay: Antibacterial activity against Pseudomonas aeruginosa ATCC 27853 assessed as inhibition zone diameter after 24 hrs […]; format: functional; summary of the method: as §2
Candida albicans [7] = assay: Antifungal activity against Candida albicans after 48 hrs […]; format: functional
Klebsiella pneumoniae [8] = assay: Antibacterial activity against Klebsiella pneumoniae assessed as inhibition zone diameter after 24 hrs […]; format: functional; summary of the method: as §2
Staphylococcus aureus [9] = assay: Antibacterial activity against Staphylococcus aureus ATCC 25923 after 24 hrs by broth dilution technique; format: functional; conditions: ATCC 25923, 24 h; summary of the method: as §1
Talaromyces marneffei [10] = assay: Antifungal activity against Penicillium marneffei assessed as inhibition zone diameter […] by agar dilution method; format: functional
Summary of the method: (§3)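 Compounds in DMSO placed in punched wells on Sabouraud agar (peptone, glucose, agar, pH 5.7) lawned with saline spore suspension. Plates pre-dried 1 h at 37 °C. Controls in triplicate, incubation at 37 °C for 3-4 days, then inhibition zone diameter read in mm. Amphotericin B reference.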

Aspergillus fumigatus [11] = assay: Antifungal activity against Aspergillus fumigatus after 48 hrs […]; format: functional
[12] = tested on: Trichophyton mentagrophytes; assay: Antifungal activity against Trichophyton mentagrophytes assessed as inhibition zone diameter […] by agar dilution method; format: functional; summary of the method: as §3
Aspergillus flavus [13] = assay: Antifungal activity against Aspergillus flavus assessed as inhibition zone diameter […] by agar dilution method; format: functional; summary of the method: as §3
Pseudomonas aeruginosa [14] = assay: Antibacterial activity against Pseudomonas aeruginosa ATCC 27853 after 24 hrs by broth dilution technique; format: functional; conditions: ATCC 27853, 24 h; summary of the method: as §1
Candida albicans [15] = assay: Antifungal activity against Candida albicans assessed as inhibition zone diameter […] by agar dilution method; format: functional; summary of the method: as §3
Streptococcus pyogenes [16] = assay: Antibacterial activity against Streptococcus pyogenes assessed as inhibition zone diameter after 24 hrs by disc diffusion method
Aspergillus fumigatus [17] = assay: Antifungal activity against Aspergillus fumigatus assessed as inhibition zone diameter […] by agar dilution method; format: functional; summary of the method: as §3
Talaromyces marneffei [18] = assay: Antifungal activity against Penicillium marneffei after 48 hrs […]; format: functional
Escherichia coli = assay: Antibacterial activity against Escherichia coli ATCC 25922 after 24 hrs by broth dilution technique; format: functional; conditions: ATCC 25922, 24 h; summary of the method: as §1

SMILES | MIC (Klebsiella pneumoniae [1]) | MIC (Aspergillus flavus [2]) | MIC [3] | MIC (Streptococcus pyogenes [4]) | MIC (Candida albicans [7]) | MIC (Staphylococcus aureus [9]) | MIC (Aspergillus fumigatus [11]) | MIC (Pseudomonas aeruginosa [14]) | MIC (Talaromyces marneffei [18]) | MIC (Escherichia coli) | inhibition zone (IZ) (Staphylococcus aureus [5]) | inhibition zone (IZ) (Pseudomonas aeruginosa [6]) | inhibition zone (IZ) (Klebsiella pneumoniae [8]) | inhibition zone (IZ) (Talaromyces marneffei [10]) | inhibition zone (IZ) [12] | inhibition zone (IZ) (Aspergillus flavus [13]) | inhibition zone (IZ) (Candida albicans [15]) | inhibition zone (IZ) (Streptococcus pyogenes [16]) | inhibition zone (IZ) (Aspergillus fumigatus [17])
Nn1c(SCC(=O)Nc2ccc(Cl)cc2)nnc1-c1cc(F)c(Cl)cc1Cl | 12.5 mg/L (≈ 28 µM) | 25 mg/L (≈ 56 µM) | 25 mg/L (≈ 56 µM) | 25 mg/L (≈ 56 µM) | 12.5 mg/L (≈ 28 µM) | 12.5 mg/L (≈ 28 µM) | 12.5 mg/L (≈ 28 µM) | 12.5 mg/L (≈ 28 µM) | 12.5 mg/L (≈ 28 µM) | 12.5 mg/L (≈ 28 µM) | 17 mm | 18 mm | 12 mm | 17 mm | 8 mm | 10 mm | 12 mm | 10 mm | 15 mm
Nn1c(SCC(=O)Nc2cc(Cl)c(Cl)cc2Cl)nnc1-c1cc(F)c(Cl)cc1Cl | 6.25 mg/L (≈ 12.1 µM) | 6.25 mg/L (≈ 12.1 µM) | 6.25 mg/L (≈ 12.1 µM) | 6.25 mg/L (≈ 12.1 µM) | 6.25 mg/L (≈ 12.1 µM) | 6.25 mg/L (≈ 12.1 µM) | 6.25 mg/L (≈ 12.1 µM) | 6.25 mg/L (≈ 12.1 µM) | 6.25 mg/L (≈ 12.1 µM) | 6.25 mg/L (≈ 12.1 µM) | 22 mm | 30 mm | 21 mm | 23 mm | 19 mm | 25 mm | 20 mm | 25 mm | 21 mm
Cc1ccc(NC(=O)CSc2nnc(-c3cc(F)c(Cl)cc3Cl)n2N)cc1 | 6.25 mg/L (≈ 14.7 µM) | 6.25 mg/L (≈ 14.7 µM) | 6.25 mg/L (≈ 14.7 µM) | 6.25 mg/L (≈ 14.7 µM) | 6.25 mg/L (≈ 14.7 µM) | 6.25 mg/L (≈ 14.7 µM) | 6.25 mg/L (≈ 14.7 µM) | 6.25 mg/L (≈ 14.7 µM) | 6.25 mg/L (≈ 14.7 µM) | 6.25 mg/L (≈ 14.7 µM) | 25 mm | 31 mm | 20 mm | 23 mm | 18 mm | 22 mm | 18 mm | 22 mm | 20 mm
Fc1cc(-c2nnc3n2N=C(Nc2cc(Cl)c(Cl)cc2Cl)CS3)c(Cl)cc1Cl | 6.25 mg/L (≈ 12.6 µM) | 6.25 mg/L (≈ 12.6 µM) | 6.25 mg/L (≈ 12.6 µM) | 6.25 mg/L (≈ 12.6 µM) | 6.25 mg/L (≈ 12.6 µM) | 6.25 mg/L (≈ 12.6 µM) | 6.25 mg/L (≈ 12.6 µM) | 6.25 mg/L (≈ 12.6 µM) | 6.25 mg/L (≈ 12.6 µM) | 6.25 mg/L (≈ 12.6 µM) | 24 mm | 32 mm | 20 mm | 24 mm | 18 mm | 23 mm | 20 mm | 23 mm | 19 mm
Nn1c(SCC(=O)Nc2ccccc2C(F)(F)F)nnc1-c1cc(F)c(Cl)cc1Cl | 6.25 mg/L (≈ 13 µM) | 6.25 mg/L (≈ 13 µM) | 6.25 mg/L (≈ 13 µM) | 6.25 mg/L (≈ 13 µM) | 6.25 mg/L (≈ 13 µM) | 6.25 mg/L (≈ 13 µM) | 6.25 mg/L (≈ 13 µM) | 6.25 mg/L (≈ 13 µM) | 6.25 mg/L (≈ 13 µM) | 6.25 mg/L (≈ 13 µM) | 25 mm | 29 mm | 20 mm | 22 mm | 18 mm | 21 mm | 19 mm | 22 mm | 19 mm
Fc1cc(-c2nnc3n2N=C(Nc2ccccc2C(F)(F)F)CS3)c(Cl)cc1Cl | 6.25 mg/L (≈ 13.5 µM) | 6.25 mg/L (≈ 13.5 µM) | 6.25 mg/L (≈ 13.5 µM) | 6.25 mg/L (≈ 13.5 µM) | 6.25 mg/L (≈ 13.5 µM) | 6.25 mg/L (≈ 13.5 µM) | 6.25 mg/L (≈ 13.5 µM) | 6.25 mg/L (≈ 13.5 µM) | 6.25 mg/L (≈ 13.5 µM) | 6.25 mg/L (≈ 13.5 µM) | 22 mm | 30 mm | 21 mm | 21 mm | 17 mm | 21 mm | 18 mm | 23 mm | 21 mm

Continued, in another order:

MIC (Klebsiella pneumoniae [1]) | MIC (Aspergillus flavus [2]) | MIC [3] | MIC (Streptococcus pyogenes [4]) | MIC (Candida albicans [7]) | MIC (Staphylococcus aureus [9]) | MIC (Aspergillus fumigatus [11]) | MIC (Pseudomonas aeruginosa [14]) | MIC (Talaromyces marneffei [18]) | MIC (Escherichia coli) | SMILES | inhibition zone (IZ) (Staphylococcus aureus [5]) | inhibition zone (IZ) (Pseudomonas aeruginosa [6]) | inhibition zone (IZ) (Klebsiella pneumoniae [8]) | inhibition zone (IZ) (Talaromyces marneffei [10]) | inhibition zone (IZ) [12] | inhibition zone (IZ) (Aspergillus flavus [13]) | inhibition zone (IZ) (Candida albicans [15]) | inhibition zone (IZ) (Streptococcus pyogenes [16]) | inhibition zone (IZ) (Aspergillus fumigatus [17])
12.5 mg/L (≈ 29.6 µM) | 6.25 mg/L (≈ 14.8 µM) | 6.25 mg/L (≈ 14.8 µM) | 6.25 mg/L (≈ 14.8 µM) | 12.5 mg/L (≈ 29.6 µM) | 6.25 mg/L (≈ 14.8 µM) | 25 mg/L (≈ 59.2 µM) | 6.25 mg/L (≈ 14.8 µM) | 12.5 mg/L (≈ 29.6 µM) | 12.5 mg/L (≈ 29.6 µM) | Cc1cccc(C)c1NC1=Nn2c(nnc2-c2cc(F)c(Cl)cc2Cl)SC1 | 23 mm | 15 mm | 12 mm | 12 mm | 19 mm | 24 mm | 15 mm | 21 mm | 10 mm
6.25 mg/L (≈ 15.3 µM) | 6.25 mg/L (≈ 15.3 µM) | 6.25 mg/L (≈ 15.3 µM) | 6.25 mg/L (≈ 15.3 µM) | 6.25 mg/L (≈ 15.3 µM) | 6.25 mg/L (≈ 15.3 µM) | 6.25 mg/L (≈ 15.3 µM) | 6.25 mg/L (≈ 15.3 µM) | 6.25 mg/L (≈ 15.3 µM) | 6.25 mg/L (≈ 15.3 µM) | Cc1ccc(NC2=Nn3c(nnc3-c3cc(F)c(Cl)cc3Cl)SC2)cc1 | 21 mm | 29 mm | 21 mm | 23 mm | 17 mm | 19 mm | 18 mm | 23 mm | 20 mm
12.5 mg/L (≈ 29.5 µM) | 6.25 mg/L (≈ 14.7 µM) | 12.5 mg/L (≈ 29.5 µM) | 12.5 mg/L (≈ 29.5 µM) | 6.25 mg/L (≈ 14.7 µM) | 6.25 mg/L (≈ 14.7 µM) | 12.5 mg/L (≈ 29.5 µM) | 25 mg/L (≈ 58.9 µM) | > 100 mg/L | > 100 mg/L | COc1ccc(NC2=Nn3c(nnc3-c3cc(F)c(Cl)cc3Cl)SC2)cc1 | 22 mm | 15 mm | 12 mm |  | 13 mm | 18 mm | 19 mm | 16 mm | 12 mm
12.5 mg/L (≈ 28.5 µM) | 25 mg/L (≈ 57 µM) | > 100 mg/L |  | 12.5 mg/L (≈ 28.5 µM) | 6.25 mg/L (≈ 14.3 µM) | 12.5 mg/L (≈ 28.5 µM) | 25 mg/L (≈ 57 µM) | 12.5 mg/L (≈ 28.5 µM) | > 100 mg/L | CCOc1ccc(NC2=Nn3c(nnc3-c3cc(F)c(Cl)cc3Cl)SC2)cc1 | 20 mm | 15 mm | 12 mm | 17 mm |  | 10 mm | 12 mm |  | 15 mm
6.25 mg/L (≈ 14.6 µM) | 6.25 mg/L (≈ 14.6 µM) | 12.5 mg/L (≈ 29.2 µM) | 6.25 mg/L (≈ 14.6 µM) | 6.25 mg/L (≈ 14.6 µM) | 6.25 mg/L (≈ 14.6 µM) | 6.25 mg/L (≈ 14.6 µM) | 6.25 mg/L (≈ 14.6 µM) | 12.5 mg/L (≈ 29.2 µM) | 6.25 mg/L (≈ 14.6 µM) | Fc1cc(-c2nnc3n2N=C(Nc2ccc(Cl)cc2)CS3)c(Cl)cc1Cl | 24 mm | 32 mm | 20 mm | 15 mm | 11 mm | 20 mm | 16 mm | 25 mm | 18 mm
